Screening results deposited in PubChem BioAssay by several laboratories.
Most compounds without a hit are left out; they make up all but 4.9% or so of the library.
STAT3 inh: inhibitors of IL-6 induced STAT3 signaling; U3A cells, IL-6 STAT3-luciferase reporter, luminescence; host cell line lacks STAT1; inhibition, % at 5.5 µM; actives 0.89% (n = 190,000); AID 862;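 active = inhibition above the mean inhibition across all screened compounds plus 3 SD, cut at about 44% in these data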;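 note: 0% = DMSO only wells and 100% = 100 µM nifuroxazide control wells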
STAT1 inh: STAT1 signaling inhibition. actives 0.35% (n = 200,000). NIH 3T3 STAT1-luciferase reporter, IFN-gamma, luminescence. inhibition, % at 5.5 µM;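 active = inhibition above a set limit, the mean inhibition across all tested compounds plus 3 SD, cut at about 34% in these data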;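 note: 0% = IFN-gamma with DMSO and 100% = IFN-gamma with 300 µM nifuroxazide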
APP 5'UTR act: activates APP 5'UTR luciferase reporter | SH-SY5Y APP 5'UTR luciferase reporter, luminescence; zero percent = DMSO vehicle wells | activation, % at 2 µM | actives 1% (n = 190,000) | AID 1276;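 active = activation above a set limit, based on mean plus 3 SD of controls, cut at about 140% in these data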
STAT3 act: activators of IL-6 induced STAT3 signaling; U3A cells, IL-6 STAT3-luciferase reporter, luminescence; 100% = signal with IL-6 EC80 alone; activation (% of control), % at 5.6 µM; actives 0.91% (n = 190,000); AID 871;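 active = activation above the screen-wide mean of compound activation plus 3 SD, cut at about 130% in these data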;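 note: 0% = background luminescence of wells with medium and substrate only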
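Material: human STAT1-deficient U3A cells with stable STAT3-luciferase reporter / Probe or stimulus: IL-6 stimulus at 33 ng/mL final / Schedule: 1 h compound pre-exposure, 6 h IL-6 stimulation, 37 °C / Technique: luminescence / Read-out basis: percent of IL-6-only median luminescence / Control set: IL-6-only high control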
STAT1 act: activators of IFN-gamma induced STAT1 signaling | NIH 3T3 STAT1-luciferase reporter, luminescence; 100% = IFN-gamma alone, no compound | activation (% of control), % at 5.5 µM | actives 2.6% (n = 200,000);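 active = activation above the screen-wide mean activation plus 3 SD, cut at about 130% in these data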;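 note: raw ratio to IFN-gamma control signal so 100% means no change and 0% no light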
NF-kB expr up: compounds increasing NF-kB expression in human neuronal cells; actives 1.6% (n = 190,000); AID 1239; NF-kB reporter expression; active compounds read high; fold change at 12.5 µM; in the data active = fold change above about 3.3
Starred values were filed as active, the others as inactive; nt = no result given.

SMILES | STAT3 inh | STAT1 inh | APP 5'UTR act | STAT3 act | STAT1 act | NF-kB expr up
COc1ccc(NC(=S)Nc2ccccn2)c(OC)c1 | -8 | -40 | 60 | 114 | 136* | 2
COc1cccc(C2c3[nH]c4ccccc4c3CCN2C(=O)Cn2cncn2)c1OC (configuration not stated) | -32 | 4 | 17 | 130 | 97 | 1.2
Clc1ccc(-c2nnc(N3CCCC3)nn2)cc1 | -4 | -41 | 44 | 110 | 137* | 4.6*
CC(=O)c1ccc2c(c1)Cc1cc(C(C)=O)ccc1-2 | 6 | -52 | 75 | 97 | 146* | 3
Cc1ccccc1NC(=O)/C=C/c1ccc([N+](=O)[O-])s1 | 1 | 1 | -90 | 98 | 99 | 9.8*
CC(C)=CCN1CCN(Cc2cccn2-c2ccccn2)CC1CCO (configuration not stated) | 2 | -3 | 24 | 102 | 101 | 1.1
COc1ccc2c(=O)c(N3C(=O)c4ccccc4C3=O)coc2c1 | 1 | 4 | -18 | 101 | 97 | 0.97
CC(C)c1ccc(OCC(=O)N2CCCCCC2)c(Br)c1 | -5 | -40 | 33 | 114 | 137* | 1.7
Cc1cccn2cc(CSc3ccccc3N)nc12 | 12 | -65 | -3 | 90 | 139* | 3.2
O=C(NCc1ccco1)c1cccs1 | -12 | 2 | 24 | 112 | 98 | 1.3
O=C(Nc1cccc(C(F)(F)F)c1)c1ccco1 | 18 | -2 | 2 | 88 | 102 | 1.4
O=C(COC(=O)Cn1cnc2ccccc21)Nc1cc2c(cc1Cl)C(=O)c1ccccc1C2=O | -12 | -37 | 73 | 113 | 136* | 1.7
CCOc1ccc2nc(SCC(=O)c3cccs3)sc2c1 | -13 | -33 | 82 | 113 | 131* | 4.4*
Cn1cc(/C=N/n2cnc3scc(-c4ccc(Cl)cc4)c3c2=O)c2ccccc21 | -40 | 0 | -90 | 135* | 100 | 1.1
O=C(COC(=O)CNC(=O)c1ccc(Br)o1)Nc1ccccc1OC(F)F | -2 | -6 | -15 | 104 | 105 | 0.96
Brc1ccc(C2=NC(Cc3ccccc3)CO2)cc1 (configuration not stated) | -9 | -20 | 62 | 105 | 118 | 3.3*
CC(=O)Nc1ccc(S(=O)(=O)Oc2ccc(/C=C3\SC(N)=NC3=O)cc2)cc1 | -10 | 10 | 12 | 110 | 90 | 1.1
CCCCNC(=O)c1cnc2n(c1=O)CCS2 | 12 | -1 | 16 | 94 | 101 | 1.4
Cc1cc(C)nc(N/N=C/c2c[nH]c3ccccc23)n1 | -11 | 8 | 0 | 115 | 93 | 1.5
O=C(/C=C/c1ccccc1)Nc1ccc2c(c1)OCCO2 | 79* | 42* | 152* | 35 | 60 | 3.5*
Cc1ccc(NC(=O)/C=C/c2ccc3c(c2)OCO3)nc1 | -2 | -24 | 152* | 101 | 121 | 0.97
Cc1c(/C(O)=C2/C(=O)C(=O)N(CCN3CCOCC3)C2c2ccccn2)cnn1-c1ccccc1 (configuration not stated) | 88* | 90* | 15 | 25 | 17 | 0.45
CC1CCCCN1C(=O)C1CC(c2ccc(F)cc2)=NO1 (configuration not stated) | 0 | -40 | 43 | 102 | 136* | 1.7
CCOc1ccccc1C(=O)N1CCN(c2cccc(Cl)c2)CC1 | -25 | -5 | -94 | 122 | 105 | 4*
CCCCNC(=O)c1ccccc1Cl | 3 | -1 | -11 | 104 | 101 | 0.98
SMILES | STAT3 inh | STAT1 inh | APP 5'UTR act | STAT3 act | STAT1 act | NF-kB expr up
CC(=O)c1c(C)[nH]c(C(=O)COc2ccc(C#N)cc2)c1C | 16 | 10 | 8 | 90 | 91 | 0.55
Nc1nonc1-c1nc2ccccc2n1Cc1ccc(F)cc1Cl | -72 | -38 | 8 | 161* | 135* | 0.95
COc1ccc(C(=O)NC(=O)NC2(C(Cl)(Cl)Cl)OCCO2)cc1 | 20 | -34 | 226* | 87 | 128 | 5.1*
CCOC(=O)CNC(=O)c1sc(NC(=O)c2ccccc2F)nc1C | 0 | -31 | 91 | 102 | 129* | 2.5
COc1cc(/C=N/NC(=O)c2cc(-c3cccn3C)n[nH]2)cc(OC)c1OC | -32 | 1 | -11 | 134* | 99 | 0.53
CCOC(=O)COc1ccc2c3c(c(=O)oc2c1C)CCC3 | 33 | 9 | 5 | 75 | 92 | 4.8*
CC(C)CN1C(=O)c2ccc(NC(=O)c3ccco3)cc2C1=O | 2 | -34 | 9 | 100 | 130* | 1.1
CCNC(=S)NNC(=O)c1cc(-c2ccc(OCC)cc2)nc2ccccc12 | 99* | 86* | 127 | 14 | 22 | 5.5*
O=C(CN1CCCC1)Nc1nnc(-c2cccs2)s1 | 4 | -11 | -5 | 100 | 110 | 1.6
COc1cccc(-c2nc(N3CCC(C)CC3)c3ccccc3n2)c1O | -21 | 3 | -7 | 122 | 97 | 0.88
Cn1c(CNC(=O)OC(C)(C)C)n[nH]c1=S | 3 | -1 | 13 | 99 | 100 | 0.97
N#Cc1cc2c(nc1SCc1ccncc1)CCC2 | 10 | -41 | 48 | 94 | 138* | 1.6
CCOC(=O)C1=C(C)n2c(s/c(=C/c3cccc([N+](=O)[O-])c3)c2=O)=NC1c1ccc(O)c(OC)c1 (configuration not stated) | -2 | -1 | 2 | 107 | 101 | 6.8*
COc1ccc(C2CC(c3ccccc3)=NN2c2ccc(N)cc2)cc1 (configuration not stated) | 21 | -46 | 7 | 86 | 141* | 1.4
COc1ccc(/C=N/OCC(=O)Nc2ccc3c(c2)OCO3)c(OC)c1 | 12 | 6 | 23 | 96 | 94 | 1.2
Cc1[nH]c2ccccc2c1C(=O)C(=O)NCc1cccs1 | 12 | -6 | 2 | 90 | 107 | 1
COCCNc1ncnc2c1cnn2-c1ccc(Cl)cc1 | 25 | -62 | 197* | 85 | 156* | 7.4*
Cc1ccccc1/C=C\c1nc2ccccc2c(=O)[nH]1 | 21 | -22 | 164* | 84 | 121 | 4.4*
CC(CCc1ccccc1)NC(=O)c1cccs1 (configuration not stated) | 1 | 6 | -2 | 99 | 95 | 0.88
N/C(=N\NC(=O)c1cccs1)c1cc2ccccc2oc1=O | 9 | -6 | 39 | 92 | 105 | 1.4
COc1ccccc1N1CCN(C(=O)c2ccc(Cn3c(=S)[nH]c4cc5c(cc4c3=O)OCO5)cc2)CC1 | -2 | -6 | -8 | 103 | 106 | 1.1
COc1cc(OC)cc(C(=O)NNC(=S)Nc2ccc(S(N)(=O)=O)cc2)c1 | 20 | 0 | -19 | 88 | 99 | 1.1
O=C(Nc1ccc(Cl)cc1Cl)NC1CCCC1 | 12 | -16 | 15 | 97 | 115 | 1
